What was measured:
[1] = tested on: Liver microsome; experiment: Covalent binding in human liver microsomes measured per mg of protein using radiolabelled compound at 10 uM after 1 hr incubation by liquid scintillation counting
[2] = tested on: Liver microsome; experiment: Metabolic activation in human liver microsomes assessed as [3H]GSH adduct formation rate measured per mg of protein at 100 uM by [3H]GSH trapping assay
[3] = target: T1, CYP2C8 (Homo sapiens, UniProt P10632); experiment: Time dependent inhibition of CYP2C8 (unknown origin) at 10 uM by LC/MS system; format: ADME
T1 sequence (P10632 whole entry): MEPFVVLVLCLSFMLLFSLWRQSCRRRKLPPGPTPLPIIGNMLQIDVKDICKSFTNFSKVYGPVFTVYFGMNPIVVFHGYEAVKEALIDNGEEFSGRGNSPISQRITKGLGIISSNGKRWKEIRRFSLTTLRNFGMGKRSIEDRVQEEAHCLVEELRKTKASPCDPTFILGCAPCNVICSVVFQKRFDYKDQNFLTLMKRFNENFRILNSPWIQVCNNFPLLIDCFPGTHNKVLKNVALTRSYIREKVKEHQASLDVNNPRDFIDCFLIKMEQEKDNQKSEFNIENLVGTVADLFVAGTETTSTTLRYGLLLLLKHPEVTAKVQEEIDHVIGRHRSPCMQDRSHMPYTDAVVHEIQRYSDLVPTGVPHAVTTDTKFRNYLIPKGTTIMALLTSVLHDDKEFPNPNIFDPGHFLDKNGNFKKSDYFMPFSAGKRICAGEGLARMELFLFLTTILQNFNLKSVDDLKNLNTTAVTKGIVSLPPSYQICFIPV
In short: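 CYP2C8 in human liver microsomes (1.0 mg/mL in preincubation), 0.1 M sodium phosphate, NADPH-generating system. Preincubation 0 or 30 min, then ten-fold dilution into incubation with 10 μM paclitaxel (final) for 10 min.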

[4] = Intrinsic clearance for reactive metabolites formation per mg of protein based on cytochrome P450 (unknown origin) inactivation rate by TDI assay; conditions: human
[5] = Intrinsic clearance for reactive metabolites formation assessed as summation of [3H]GSH adduct formation rate-based reactive metabolites formation and cytochrome P450 (unknown origin) inactivation rate-based reactive metabolites formation; conditions: human
[6] = tested on: Liver microsome; conditions: human, microsomes, 100 µM
[7] = target: T2, CYP1A2 (Homo sapiens, UniProt P05177); experiment: in vitro
T2 sequence (P05177 whole entry): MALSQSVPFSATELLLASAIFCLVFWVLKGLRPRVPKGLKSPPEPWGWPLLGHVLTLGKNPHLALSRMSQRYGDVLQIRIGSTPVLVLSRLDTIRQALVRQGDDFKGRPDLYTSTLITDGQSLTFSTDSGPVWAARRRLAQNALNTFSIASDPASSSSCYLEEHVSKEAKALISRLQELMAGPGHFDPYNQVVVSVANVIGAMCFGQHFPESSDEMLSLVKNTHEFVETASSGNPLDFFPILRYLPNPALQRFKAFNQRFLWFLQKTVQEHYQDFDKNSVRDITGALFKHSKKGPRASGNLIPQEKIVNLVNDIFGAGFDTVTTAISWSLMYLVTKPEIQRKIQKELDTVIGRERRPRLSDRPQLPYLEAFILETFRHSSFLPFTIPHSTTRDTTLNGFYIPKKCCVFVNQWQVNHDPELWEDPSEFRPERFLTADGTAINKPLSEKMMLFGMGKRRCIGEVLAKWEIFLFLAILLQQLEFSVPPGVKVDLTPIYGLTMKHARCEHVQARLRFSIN

[8] = target: T3, CYP2B6 (Homo sapiens, UniProt P20813); experiment: in vitro
T3 sequence (P20813 whole entry): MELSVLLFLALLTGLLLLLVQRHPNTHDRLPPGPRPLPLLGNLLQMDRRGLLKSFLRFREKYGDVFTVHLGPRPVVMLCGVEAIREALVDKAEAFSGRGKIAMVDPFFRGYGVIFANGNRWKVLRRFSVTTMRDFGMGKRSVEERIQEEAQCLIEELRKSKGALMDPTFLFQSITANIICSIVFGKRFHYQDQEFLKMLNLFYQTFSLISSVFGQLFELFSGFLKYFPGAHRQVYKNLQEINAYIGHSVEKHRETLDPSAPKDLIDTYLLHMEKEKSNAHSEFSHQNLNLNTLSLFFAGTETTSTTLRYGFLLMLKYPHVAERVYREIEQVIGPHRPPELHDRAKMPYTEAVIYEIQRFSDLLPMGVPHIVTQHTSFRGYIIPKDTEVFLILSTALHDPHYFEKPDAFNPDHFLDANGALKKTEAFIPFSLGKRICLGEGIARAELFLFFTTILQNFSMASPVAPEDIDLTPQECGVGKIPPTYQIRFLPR

[9] = target: T4, CYP2C9 (Homo sapiens, UniProt P11712); experiment: in vitro
T4 sequence (P11712 whole entry): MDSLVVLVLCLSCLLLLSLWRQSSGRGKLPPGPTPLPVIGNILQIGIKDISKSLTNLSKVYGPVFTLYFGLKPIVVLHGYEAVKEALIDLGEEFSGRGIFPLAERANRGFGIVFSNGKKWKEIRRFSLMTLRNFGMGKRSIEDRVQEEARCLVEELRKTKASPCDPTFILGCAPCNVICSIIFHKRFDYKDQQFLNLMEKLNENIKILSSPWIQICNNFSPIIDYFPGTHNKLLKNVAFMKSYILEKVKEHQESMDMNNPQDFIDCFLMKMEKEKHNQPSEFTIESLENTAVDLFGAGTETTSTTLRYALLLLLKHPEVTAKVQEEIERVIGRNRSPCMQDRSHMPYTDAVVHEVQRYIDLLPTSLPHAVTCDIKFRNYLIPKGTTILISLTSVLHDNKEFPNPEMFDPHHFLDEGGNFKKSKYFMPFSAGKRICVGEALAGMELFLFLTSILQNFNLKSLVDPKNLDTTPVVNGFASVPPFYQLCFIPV

[10] = target: CYP2C19 (Homo sapiens, UniProt P33261); experiment: in vitro
Chain of CYP2C19 (P33261 whole entry): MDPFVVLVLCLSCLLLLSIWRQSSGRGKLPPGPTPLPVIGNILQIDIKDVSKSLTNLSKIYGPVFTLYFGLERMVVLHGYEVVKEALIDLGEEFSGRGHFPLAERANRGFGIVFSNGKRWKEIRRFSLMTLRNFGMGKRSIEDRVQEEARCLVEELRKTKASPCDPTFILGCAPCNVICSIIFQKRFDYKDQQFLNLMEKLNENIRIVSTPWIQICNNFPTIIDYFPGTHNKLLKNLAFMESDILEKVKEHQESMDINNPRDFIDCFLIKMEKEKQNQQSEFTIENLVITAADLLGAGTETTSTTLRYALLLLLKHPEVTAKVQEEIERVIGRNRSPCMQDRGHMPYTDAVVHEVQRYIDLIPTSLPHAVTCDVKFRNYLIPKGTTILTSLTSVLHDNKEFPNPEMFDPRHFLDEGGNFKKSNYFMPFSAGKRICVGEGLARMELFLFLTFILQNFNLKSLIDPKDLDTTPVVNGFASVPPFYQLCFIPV

[11] = target: T4, CYP2C9; experiment: Time dependent inhibition of CYP2C9 (unknown origin) at 10 uM by LC/MS system; format: ADME
In short: (§1)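 Human liver microsomes at 1.0 mg/mL were preincubated 0 or 30 min with compound and NADPH-generating system in 0.1 M sodium phosphate, then diluted ten-fold into incubation containing 200 μM tolbutamide (final) for 10 min to probe CYP2C9. Percent of matched no-inhibitor control was determined at each time. Inactivation = 100 × [1 − ratio of 30-min to 0-min values]; 10% threshold.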

[12] = target: T5, CYP2D6 (Homo sapiens, UniProt P10635); experiment: in vitro
T5 sequence (P10635 whole entry): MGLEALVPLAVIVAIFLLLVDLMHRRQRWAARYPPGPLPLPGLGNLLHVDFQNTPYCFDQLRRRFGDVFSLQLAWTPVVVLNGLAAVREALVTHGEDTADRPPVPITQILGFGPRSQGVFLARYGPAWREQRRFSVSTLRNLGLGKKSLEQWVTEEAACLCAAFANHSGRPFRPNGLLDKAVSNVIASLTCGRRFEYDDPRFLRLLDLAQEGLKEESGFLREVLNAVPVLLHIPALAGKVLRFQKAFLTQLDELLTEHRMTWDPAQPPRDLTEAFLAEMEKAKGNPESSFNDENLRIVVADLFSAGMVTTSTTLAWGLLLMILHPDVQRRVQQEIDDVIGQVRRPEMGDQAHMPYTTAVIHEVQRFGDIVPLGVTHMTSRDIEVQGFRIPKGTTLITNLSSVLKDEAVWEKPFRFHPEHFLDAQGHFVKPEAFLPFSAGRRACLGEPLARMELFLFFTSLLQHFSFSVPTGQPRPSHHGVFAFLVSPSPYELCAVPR

[13] = target: T6, CYP3A4 (Homo sapiens, UniProt P08684); experiment: in vitro
T6 sequence (P08684 whole entry): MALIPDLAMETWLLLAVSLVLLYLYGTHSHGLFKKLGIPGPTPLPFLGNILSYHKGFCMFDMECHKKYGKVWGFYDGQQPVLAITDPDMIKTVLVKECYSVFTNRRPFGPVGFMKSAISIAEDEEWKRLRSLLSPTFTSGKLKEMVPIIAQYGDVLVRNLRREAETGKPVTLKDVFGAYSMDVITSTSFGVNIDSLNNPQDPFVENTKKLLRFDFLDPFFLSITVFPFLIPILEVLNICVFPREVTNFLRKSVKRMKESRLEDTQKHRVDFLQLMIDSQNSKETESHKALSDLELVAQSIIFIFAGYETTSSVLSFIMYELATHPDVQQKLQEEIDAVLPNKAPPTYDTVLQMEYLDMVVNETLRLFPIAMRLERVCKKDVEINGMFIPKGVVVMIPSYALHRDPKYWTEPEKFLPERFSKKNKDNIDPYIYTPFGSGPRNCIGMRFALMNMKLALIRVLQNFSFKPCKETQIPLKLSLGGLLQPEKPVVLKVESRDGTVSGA

[14] = target: T1, CYP2C8; experiment: in vitro
[15] = target: T1, CYP2C8; experiment: Time dependent inhibition of CYP2C8 (unknown origin) at 30 uM by LC/MS system; format: ADME
In short: (§2)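 CYP2C8 in human liver microsomes (1.0 mg/mL in preincubation), 0.1 M sodium phosphate, NADPH-generating system. Preincubation 0 or 30 min, then ten-fold dilution into incubation with 10 μM paclitaxel (final) for 10 min. Activity is taken relative to the matched no-inhibitor control. % inactivation = 100 × [1 − %control(30 min)/%control(0 min)]; threshold 10%.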

[16] = target: T3, CYP2B6; experiment: Time dependent inhibition of CYP2B6 (unknown origin) at 30 uM by LC/MS system; format: ADME
In short: as §2, with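 “CYP2B6” for “CYP2C8”, “solution containing 50” for “with 10”, “bupropion” for “paclitaxel”, “expressed as percent of” for “taken relative to”, “control(30 min)/control(0” for “%control(30 min)/%control(0”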

[17] = target: T6, CYP3A4; experiment: Time dependent inhibition of CYP3A4 (unknown origin) at 10 uM by LC/MS system; format: ADME
In short: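 CYP3A4: human liver microsomes at 0.5 mg/mL in preincubation, 0.1 M sodium phosphate, NADPH-generating system, 0 or 30 min. Ten-fold dilution into incubation with 2.5 μM midazolam (final), 10 min. Each value is relative to the matched control without inhibitor. % enzyme inactivation = 100 × [1 − %control(30 min)/%control(0 min)]; 10% threshold.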

[18] = target: T4, CYP2C9; experiment: Time dependent inhibition of CYP2C9 (unknown origin) at 30 uM by LC/MS system; format: ADME; in short: as §1
[19] = target: T5, CYP2D6; experiment: Time dependent inhibition of CYP2D6 (unknown origin) at 30 uM by LC/MS system; format: ADME
In short: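 Preincubation with HLMs at 1.0 mg/mL in 0.1 M sodium phosphate plus NADPH-generating system for 0 or 30 min, then tenfold dilution into incubation containing 30 μM dextromethorphan for 10 min; chromatographic read-out. Activity relative to controls without inhibitor; inactivation = 100×[1 − %control(30 min)/%control(0 min)], threshold 10%. Initial 100 μM lowered where reversible inhibition was strong.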

[20] = target: T3, CYP2B6; experiment: Time dependent inhibition of CYP2B6 (unknown origin) at 10 uM by LC/MS system; format: ADME
In short: as §2, with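 “CYP2B6” for “CYP2C8”, “solution containing 50” for “with 10”, “bupropion” for “paclitaxel”, “expressed as percent of” for “taken relative to”, “control(30 min)/control(0” for “%control(30 min)/%control(0”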

[21] = target: T1, CYP2C8; experiment: Time dependent inhibition of CYP2C8 (unknown origin) at 3 uM by LC/MS system; format: ADME; in short: as §2
[22] = target: T5, CYP2D6; experiment: Time dependent inhibition of CYP2D6 (unknown origin) at 10 uM by LC/MS system; format: ADME
In short: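 CYP2D6 activity was measured with 30 μM dextromethorphan (final) after 0 or 30 min preincubation of compound with human liver microsomes (1.0 mg/mL) and NADPH-generating system in 0.1 M sodium phosphate. A ten-fold dilution was followed by a 10-min incubation. % inactivation = 100 × [1 − %control(30 min)/%control(0 min)]; threshold 10%.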

[23] = target: T3, CYP2B6; experiment: Time dependent inhibition of CYP2B6 (unknown origin) at 0.3 uM by LC/MS system; format: ADME
In short: as §2, with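 “CYP2B6” for “CYP2C8”, “solution containing 50” for “with 10”, “bupropion” for “paclitaxel”, “expressed as percent of” for “taken relative to”, “control(30 min)/control(0” for “%control(30 min)/%control(0”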

[24] = target: T3, CYP2B6; experiment: in vitro; remark: listed apart in the source
[25] = target: T3, CYP2B6; experiment: Time dependent inhibition of CYP2B6 (unknown origin) at 3 uM by LC/MS system; format: ADME

| Compound | PB [1] [pmol] | Drug metabolism [2] | clearance [4] [µL/min/mg] | clearance [5] [µL/min/mg] | CLH [6] [µL/min/mg] | inhibition at 100 µM [7] [%] | inhibition at 100 µM [8] [%] | inhibition at 100 µM [9] [%] | inhibition at 100 µM ([10]; human liver microsomes) [%] | inhibition at 100 µM ([10]; microsomes) [%] | inhibition at 100 µM [12] [%] | inhibition at 100 µM [13] [%] | inhibition at 100 µM [14] [%] | inhibition at 10 µM [17] [%] | also measured |
| --- | --- | --- | --- | --- | --- | --- | --- | --- | --- | --- | --- | --- | --- | --- | --- |
| CN(CCOc1ccc(CC2SC(=O)NC2=O)cc1)c1ccccn1 (stereo not drawn) [ROSIGLITAZONE] | 516.1 | 2.2 pmol/min | 0.028 | 0.048 | 0.022 | < 10 | < 10 | < 10 | < 10 |  |  |  |  |  | inhibition at 10 µM [3]: < 10% |
| O=C(O)COc1ccc(C(=O)c2cccs2)c(Cl)c1Cl | 436.7 | 4.2 pmol/min | 0.069 | 0.111 | 0.042 | < 10 | < 10 |  |  | 35 | < 10 | < 10 | < 10 |  | inhibition at 10 µM [11]: 28% |
| CCc1ccc(CCOc2ccc(CC3SC(=O)NC3=O)cc2)nc1 (stereo not drawn) [PIOGLITAZONE] | 353 | metabolite_not_detected | 0.036 | 0.036 |  | < 10 | 38 | < 10 | < 10 |  | < 10 | 61 |  |  | inhibition at 30 µM [15]: < 10% |
| Cc1ccc(-c2cc(C(F)(F)F)nn2-c2ccc(S(N)(=O)=O)cc2)cc1 [CELECOXIB] | 13 | metabolite_not_detected |  |  |  | < 10 |  |  |  | < 10 |  |  | < 10 | < 10 | inhibition at 30 µM [16]: < 10%; inhibition at 30 µM [18]: < 10%; inhibition at 30 µM [19]: < 10% |
| CCc1oc2ccccc2c1C(=O)c1cc(Br)c(O)c(Br)c1 [BENZBROMARONE] | 389.9 | 3 pmol/min | 0.002 | 0.032 | 0.03 | 12 |  |  | < 10 |  | < 10 |  |  | < 10 | inhibition at 10 µM [20]: < 10%; inhibition at 3 µM [21]: < 10% |
| CCN(CC)Cc1cc(Nc2ccnc3cc(Cl)ccc23)ccc1O [AMODIAQUINE] | 208.1 | 2.1 pmol/min |  | 0.021 | 0.021 | < 10 | < 10 | < 10 |  | < 10 |  | < 10 |  |  | inhibition at 30 µM [15]: < 10%; inhibition at 10 µM [22]: < 10% |
| COC(=O)[C@H](c1ccccc1Cl)N1CCc2sccc2C1 [CLOPIDOGREL] | 417.4 | 23.6 pmol/min | 0.848 | 1.08 | 0.236 | < 10 |  | < 10 |  | 10 | < 10 |  | < 10 |  | inhibition at 0.3 µM [23]: 44% |
| COc1cc(C(=O)NS(=O)(=O)c2ccccc2C)ccc1Cc1cn(C)c2ccc(NC(=O)OC3CCCC3)cc12 [ZAFIRLUKAST] | 36.4 | metabolite_not_detected | 0.207 | 0.207 |  | 11 |  |  | < 10 |  | < 10 |  |  | 43 | inhibition at 10 µM [20]: < 10%; inhibition at 3 µM [21]: < 10%; inhibition at 10 µM [11]: < 10% |
| Clc1ccccc1CN1CCc2sccc2C1 [TICLOPIDINE] |  |  |  |  |  | 36 |  | < 10 |  |  |  | 26 | < 10 |  | inhibition at 10 µM [22]: < 10%; inhibition at 0.1 µM [24]: 35% |
| CCOC(=O)C1=C(COCCN)NC(C)=C(C(=O)OC)C1c1ccccc1Cl (stereo not drawn) [AMLODIPINE] | 7.1 | metabolite_not_detected |  |  |  | < 10 |  |  | < 10 |  | < 10 | 42 | < 10 | < 10 | inhibition at 3 µM [25]: < 10%; inhibition at 30 µM [18]: < 10%; inhibition at 30 µM [19]: < 10% |
